We go through ten compounds from ChEMBL document CHEMBL1132560, “N-Substituted 2-(2,6-dinitrophenylamino)propanamides: novel prodrugs that release a primary amine via nitroreduction and intramolecular cyclization” (J Med Chem, 1999).

The structures appear in SMILES notation.

In assay [1] the test system is CHO-AA8. Description: Cytotoxicity on AA8 cell growth (reduce cell number by 50%). The format is functional, cell-based. The settings on record: Cricetulus griseus. Summed up:
(§1)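 Cells in αMEM with 5% FBS plus penicillin/streptomycin were seeded per well at 200 (AA8), 300 (UV4), 75 (EMT6) or 600 (SKOV3) cells and grown 24 h. Drugs came from DMSO stocks (final DMSO <1%), pH 7.4. Exposure was aerobic for 4 h, followed by washing, 4–5 days further growth and methylene blue staining. IC₅₀ was set as 50% growth inhibition relative to same-plate controls. Mean ± SEM of 3–5 experiments.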

Assay [2] deals with EMT6. Description: Cytotoxicity on EMT6 cell growth (reduce cell number by 50%). In kind it is functional, cell-based. The settings on record: Mus musculus. Summed up:
as §1

Assay [3] has as its system SK-OV-3. Description: Cytotoxicity on SKOV3 cell growth (reduce cell number by 50%). The format is functional, cell-based. The settings on record: Homo sapiens. Summed up: as §1
Assay [4] has as its system UV4. Description: Compound concentration to reduce plating efficiency of UV4 cells to 10% controls under aerobic conditions of 20% oxygen to that under […]. In kind it is functional. Summed up: (§2)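 UV4 cells were grown to early plateau phase in spinner flasks and resuspended in fresh medium. Cells and drug in medium were pre-gassed for 1 h with 5% CO₂ in air (20% O₂) or in N₂. Cells at 10⁶/mL were then exposed for 1 h with continuous gassing and assayed clonogenically. C₁₀ is the concentration giving 10% surviving fraction; hypoxic selectivity is the ratio of aerobic to N₂ C₁₀. Mean ± SEM of 3 experiments.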

The test system of assay [5] is UV4. Description: Compound's concentration to reduce plating efficiency of UV4 cells to 10% controls under aerobic conditions of 20% oxygen. In kind it is functional. An outline of the steps: as §2
In assay [6] the test system is UV4. Description: Cytotoxicity on UV4 cell growth (reduce cell number by 50%). The format is functional, cell-based. The following applies: Cricetulus griseus. An outline of the steps:
as §1

Assay [7] can be described thus: 4-methoxyaniline yield was measured from 8 fold reduced forms of compound at pH 4. Summed up:
(§3)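 Anaerobic aqueous solutions with 0.5 M 2-propanol were γ-irradiated to deliver a set number of molar equiv of reducing species (e⁻aq, (CH₃)₂C•OH), at room temperature. pH 7.4 runs used 0.01 M phosphate, pH 4.0 runs 0.01 M formate. […] Released 4-methoxyaniline was quantified by C-18 HPLC with diode-array detection.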

Assay [8] in a line: 4-methoxyaniline yield was measured from 4 fold reduced forms of compound at pH 4. Summed up: as §3
The nature of assay [9]: 4-methoxyaniline yield was measured from 8 fold reduced forms of compound at pH 7.4. Summed up: as §3
The nature of assay [10]: 4-methoxyaniline yield was measured from 4 fold reduced forms of compound at pH 7.4. Summed up:
as §3

A short description of assay [11]: 4-methoxyaniline yield was measured from 8 fold reduced forms of compound at 4. An outline of the steps: as §3
A short description of assay [12]: 4-methoxyaniline yield was measured from 4 fold reduced forms of compound at 4. An outline of the steps:
as §3

Consider `COc1cc2cc(C(=O)N3CC(CCl)c4c3cc(N)c3ccccc43)[nH]c2c(OC)c1OC` (stereo unspecified), for which the concentration for half-maximal inhibition (IC50) turned out to be 0.46 nM in assay [1], 0.27 nM in [2], 1 nM in assay [3] and 0.29 nM in assay [6]. Further, the C10 in [4] is given as 1.1 air/N2; in [5], 3.4 nM.

With `COc1ccc(NC(=O)C(C)N(C)c2c([N+](=O)[O-])cc(C(=O)NCCO)cc2[N+](=O)[O-])cc1` (stereo unspecified), the Release was determined as 94% in assay [7] and 80% in assay [8].

Turning to `COc1ccc(NC(=O)C(C)Nc2c([N+](=O)[O-])cc(C(=O)NCC(O)CO)cc2[N+](=O)[O-])cc1` (stereo unspecified), the Release in assay [9] and in assay [10] was 92% in each case.

For the compound `COc1ccc(NC(=O)CN(C)c2c([N+](=O)[O-])cc(C(=O)NCCO)cc2[N+](=O)[O-])cc1`, the Release in assay [7] came out at 100%; in assay [8] it was 80%.

With `COc1ccc(NC(=O)CNc2c([N+](=O)[O-])cc(C(=O)NCCO)cc2[N+](=O)[O-])cc1`, the Release worked out at 83% in assay [7], 69% in assay [9], 69% in assay [10] and 83% in [8].

Turning to `COc1cc2cc(C(=O)N3CC(CCl)c4c3cc(NC(=O)C(C)Nc3c([N+](=O)[O-])cc(C(=O)NCCN(C)C)cc3[N+](=O)[O-])c3ccccc43)[nH]c2c(OC)c1OC` (stereo unspecified), the IC50 worked out at 95 nM in assay [1], 41 nM in assay [2], 87 nM in assay [3] and 53 nM in [6]. For the same compound, the C10 in assay [4] was 1.8 air/N2; in [5] it was 490 nM.

`COc1ccc(NC(=O)C(C)Nc2c([N+](=O)[O-])cc(C(=O)NCCO)cc2[N+](=O)[O-])cc1` (stereo unspecified): the Release was 97% in assay [11], 77% in assay [9], 77% in assay [10] and 97% in assay [12].

Consider `COc1ccc(NC(=O)C(C)(C)Nc2c([N+](=O)[O-])cc(C(=O)NCCO)cc2[N+](=O)[O-])cc1`, for which the Release in assay [9] and in assay [10] was 90% each time.

As to `CC(Nc1c([N+](=O)[O-])cc(C(=O)NCCN(C)C)cc1[N+](=O)[O-])C(=O)Nc1ccc(N(CCCl)CCCl)cc1` (stereo unspecified), the IC50 came out at 10500 nM in assay [1], 1300 nM in assay [2], 1300 nM in assay [3] and 3000 nM in [6]. The C10 in assay [4] came to 1.3 air/N2; in [5], 2100 nM.

Take `COc1ccc(NC(=O)C(C)Nc2c([N+](=O)[O-])cc(C(=O)NCCN(C)C)cc2[N+](=O)[O-])cc1` (stereo unspecified): the Release in [9] and in assay [10] was 89% each time.

A word on the IC50: it is the concentration that gives 50% inhibition. The low end stands for greater potency, the high end for weaker potency.
